The results in this text go back to ChEMBL document CHEMBL1146073, “A pyridazine series of alpha2/alpha3 subtype selective GABA A agonists for the treatment of anxiety” (J Med Chem, 2006).

Series [1] addresses GABA-A receptor; alpha-3/beta-3/gamma-2 (Homo sapiens) (UniProt P18507+P28472+P34903). Kind of series: Efficacy against recombinant human GABA-Aalpha3 plus beta-3-gamma-2 expressed in L(tk-) cells by whole cell patch clamp method relative to chlordiazepoxide. The series is classed as functional, cell-based. In outline: (§1)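 Whole-cell patch clamp on αxβ3γ2 receptors stably expressed in L(tk-) cells, measuring the effect on current evoked by an EC20-equivalent of GABA. Reported relative to full agonist chlordiazepoxide (=1.0), or as direct percent modulation of the EC20 control, with inverse agonism given as percent. Mean of at least four independent experiments.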
(In patch-clamp work, channel activity is measured electrically.)

In series [2] the target is GABA-A receptor; alpha-5/beta-3/gamma-2 (Homo sapiens) (UniProt P18507+P28472+P31644). The series is described as follows: Efficacy against recombinant human GABA-Aalpha5 plus beta-3-gamma-2 expressed in L(tk-) cells by whole cell patch clamp method relative to chlordiazepoxide. It is filed as functional, cell-based. In outline: as §1
Series [3] is described as follows: Plasma clearance in rat. It is filed as ADME, organism-based. In outline: (§2)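 Pharmacokinetics from six animals per species: three dosed iv and three dosed po.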
The nature of series [4]: Half life in rat. It is filed as ADME, organism-based. Conditions: in vivo. The procedure, abridged: as §2
The nature of series [5]: Oral bioavailability in rat. Conditions: in vivo. The series is classed as ADME, organism-based. The procedure, abridged:
as §2

For series [6], the target named is GABA-A receptor; anion channel (Rattus norvegicus) (UniProt O09028+P15431+P18506+P18508+P19969+P20236+P23574+P23576+P28471+P28473+P30191+P62813+P63079+P63138+Q91ZM7+Q9ES14). The series is described as follows: Receptor occupancy in vivo by displacement of [3H]Ro 15-1788 binding from GABA-A receptor in rat, po. The series is classed as functional, organism-based. The procedure, abridged:
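Rat in vivo occupancy measured by [3H]Ro 15-1788 binding after oral dosing. Rats taken as a subgroup after the plus-maze trial, i.e. 30 min post-dose or later. ED50 derived from dose-dependent occupancy. Mean ± SEM, n = 5-10/group.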
(In general: In a radioligand displacement assay an active substance lowers the binding of a labelled ligand.)

In series [7] the target is GABA-A receptor; alpha-2/beta-3/gamma-2 (Homo sapiens) (UniProt P18507+P28472+P47869). The series is described as follows: Efficacy against recombinant human GABA-Aalpha2 plus beta-3-gamma-2 expressed in L(tk-) cells by whole cell patch clamp method relative to chlordiazepoxide. It is filed as functional, cell-based. The procedure, abridged: as §1
Series [8] concerns the target T1, GABA-A receptor; alpha-1/beta-3/gamma-2 (Homo sapiens, UniProt P14867+P18507+P28472).
T1 sequence (P14867 whole entry): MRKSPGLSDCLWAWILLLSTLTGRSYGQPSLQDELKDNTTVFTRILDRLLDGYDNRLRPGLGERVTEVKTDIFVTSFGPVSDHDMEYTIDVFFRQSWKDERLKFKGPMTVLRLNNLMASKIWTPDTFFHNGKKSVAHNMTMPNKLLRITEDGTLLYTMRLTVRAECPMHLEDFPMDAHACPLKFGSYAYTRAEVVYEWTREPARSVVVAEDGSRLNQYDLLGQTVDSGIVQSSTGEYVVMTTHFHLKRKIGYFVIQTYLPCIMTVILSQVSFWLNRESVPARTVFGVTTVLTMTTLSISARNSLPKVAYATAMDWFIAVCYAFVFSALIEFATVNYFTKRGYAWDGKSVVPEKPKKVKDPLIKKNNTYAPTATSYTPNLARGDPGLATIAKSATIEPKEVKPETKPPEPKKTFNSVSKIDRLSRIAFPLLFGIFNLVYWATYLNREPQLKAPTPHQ
T1 sequence (P18507 whole entry): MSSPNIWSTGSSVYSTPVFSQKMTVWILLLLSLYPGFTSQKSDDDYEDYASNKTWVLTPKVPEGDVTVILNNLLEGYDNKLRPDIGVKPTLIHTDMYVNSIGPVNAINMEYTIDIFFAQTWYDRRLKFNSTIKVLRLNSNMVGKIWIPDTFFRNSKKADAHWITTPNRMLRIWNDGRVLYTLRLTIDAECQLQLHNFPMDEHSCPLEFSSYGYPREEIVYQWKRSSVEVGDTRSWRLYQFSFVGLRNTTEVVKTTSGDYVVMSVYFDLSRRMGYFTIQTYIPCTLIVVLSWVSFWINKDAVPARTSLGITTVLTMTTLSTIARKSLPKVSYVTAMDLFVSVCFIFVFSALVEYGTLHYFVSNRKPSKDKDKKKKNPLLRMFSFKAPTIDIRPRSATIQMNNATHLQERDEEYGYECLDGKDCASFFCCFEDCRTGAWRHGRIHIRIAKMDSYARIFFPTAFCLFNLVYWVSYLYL
T1 sequence (P28472 whole entry): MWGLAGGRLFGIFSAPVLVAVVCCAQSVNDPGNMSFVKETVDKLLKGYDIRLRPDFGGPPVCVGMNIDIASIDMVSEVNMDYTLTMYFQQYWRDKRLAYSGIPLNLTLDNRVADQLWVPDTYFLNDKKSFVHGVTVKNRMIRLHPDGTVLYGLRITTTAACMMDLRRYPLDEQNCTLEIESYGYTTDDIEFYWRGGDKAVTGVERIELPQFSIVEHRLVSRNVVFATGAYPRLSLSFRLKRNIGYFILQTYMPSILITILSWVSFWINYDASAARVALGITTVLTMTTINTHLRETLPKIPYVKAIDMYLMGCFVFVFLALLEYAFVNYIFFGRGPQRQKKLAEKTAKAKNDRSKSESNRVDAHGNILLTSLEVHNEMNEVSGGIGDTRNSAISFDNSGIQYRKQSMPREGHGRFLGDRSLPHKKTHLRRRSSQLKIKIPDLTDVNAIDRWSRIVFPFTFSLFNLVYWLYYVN
The series is described as follows: Displacement of [3H]Ro-151788 from recombinant human GABA-Aalpha1 receptor plus beta3gamma2. The series is classed as protein-complex assay. In outline: (§3)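 Benzodiazepine-site binding on stably transfected αxβ3γ2 receptors (x = 1, 2, 3 or 5). Inhibition curves run with [3H]Ro15-1788 at roughly twice its Kd. Ki derived by Cheng-Prusoff equation. Mean of three to six determinations.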

Series [9] has as its target T2, GABA-A receptor; alpha-5/beta-3/gamma-2 (Homo sapiens, UniProt P18507+P28472+P31644).
T2 sequence (P18507 whole entry): T1 sequence (P18507 whole entry)
T2 sequence (P28472 whole entry): T1 sequence (P28472 whole entry)
T2 sequence (P31644 whole entry): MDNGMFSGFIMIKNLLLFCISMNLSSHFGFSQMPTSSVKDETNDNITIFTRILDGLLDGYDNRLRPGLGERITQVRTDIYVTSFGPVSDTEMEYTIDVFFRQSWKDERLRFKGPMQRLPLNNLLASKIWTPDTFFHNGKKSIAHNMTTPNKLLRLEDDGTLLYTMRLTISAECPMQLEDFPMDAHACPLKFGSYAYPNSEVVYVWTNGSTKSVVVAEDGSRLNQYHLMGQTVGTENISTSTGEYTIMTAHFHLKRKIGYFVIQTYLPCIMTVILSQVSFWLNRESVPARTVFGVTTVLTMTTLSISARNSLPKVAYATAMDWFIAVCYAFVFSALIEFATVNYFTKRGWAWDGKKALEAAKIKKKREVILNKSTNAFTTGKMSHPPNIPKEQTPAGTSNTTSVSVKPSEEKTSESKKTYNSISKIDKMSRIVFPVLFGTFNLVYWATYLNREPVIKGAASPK
Kind of series: Displacement of [3H]Ro-151788 from recombinant human GABA-Aalpha5 receptor plus beta3gamma2. It is filed as protein-complex assay. In outline:
as §3

Series [10] is described as follows: Stability in rat assessed as liver microsomal turnover. The series is classed as ADME, Microsome. Particulars: liver microsomes, read-out: Stability. In outline: (§4)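 Test compound at 1 µM, with diazepam as control, incubated 0.25 h with pooled liver microsomes at 0.5 mg/mL protein. Compound remaining quantified by LC/MS/MS. Turnover is the mean of three determinations.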

A short description of series [11]: Stability in dog assessed as liver microsomal turnover. Conditions: liver microsomes, read-out: Stability. The series is classed as ADME, Canis lupus familiaris. The procedure, abridged:
as §4

The term clearance denotes the volume of plasma or blood freed of the substance per unit of time. Higher therefore signals a high capacity for elimination. For orientation: half-life means how long it takes for the measured level to halve. A higher half-life goes with slow loss. The bioavailability is the share of a dose that reaches the circulation, judged against a reference dose that is usually intravenous. Read a low bioavailability as poor availability. By Ki is commonly meant the equilibrium dissociation constant of an inhibitor or competing ligand from its target.

For the molecule `Fc1cnc(-c2cc(-c3ccc(F)c(-c4ncccc4F)c3)cnn2)c(F)c1`, the Efficacy in series [1] was determined as 0.7; in [2], 0.4; in series [7] it was 0.43. In series [3], this molecule returned a clearance of 3 mL/min/kg. Moreover, the half-life in series [4] is 10 h. The bioavailability in [5] worked out at 100%. In series [6], the Occ50 came out at 0.09 mg/kg. In addition, the Ki in series [8] was 0.5 nM; in series [9] it was 2.8 nM. In addition, the metabolised in [10] is less than 5%.
For `Fc1cnc(-c2cc(-c3cnnc(-c4c(F)cncc4F)c3)ccc2F)c(F)c1`, the Efficacy in series [1] came out at 0.39; in series [7], 0.28. The molecule further yielded a clearance in series [3] of 59 mL/min/kg. In [4], the half-life was 1.6 h. The bioavailability in [5] worked out at 50%. The Occ50 in series [6] amounted to 0.22 mg/kg. Besides, the Ki stood at 1.8 nM in [8] and 6 nM in [9]. In addition, the metabolised was 5% in series [10] and 4% in series [11].
As to `Fc1cnc(-c2cc(-c3ccc(F)c(-c4ncc(F)cc4F)c3)cnn2)c(F)c1`, the Efficacy came to 0.44 in [1], 0.01 in series [2] and 0.12 in series [7]. This molecule had a clearance in [3] of 1.3 mL/min/kg. The molecule also had a half-life in series [4] of 53 h. Further, the bioavailability in series [5] was found to be 88%. This molecule returned an Occ50 in series [6] of 0.52 mg/kg. In addition, the values for the Ki in series [8] and in series [9] were 1.5 nM and 12.1 nM, respectively. Besides, the metabolised in series [10] stood at 3%; in series [11] it was 8%.
Turning to `Fc1cnc(-c2cc(-c3cnnc(-c4c(F)cc(F)cc4F)c3)ccc2F)c(F)c1`, the figures for the Efficacy in series [1], in series [2] and in series [7] were 0.4, 0.14 and 0.36, respectively. Further, the Activity in [6] is 0.7 mg/kg. In addition, the figures for the inhibitory constant (Ki) in series [8] and in series [9] were 2.6 nM and 5.1 nM, respectively. Also, the metabolised turned out to be 4% in series [10] and 0% in [11].
